Test results published in ChEMBL document CHEMBL3822384, “2-(3-Methoxyphenyl)quinazoline Derivatives: A New Class of Direct Constitutive Androstane Receptor (CAR) Agonists” (J Med Chem, 2016).

How the values were obtained:
Type in all cases: cell-based
AHR = target: T1, AHR (Homo sapiens, UniProt P35869); test: (§1) Agonist activity at AHR expressed in human HepG2 cells after 24 hrs by pXRE-luciferase reporter gene assay; settings: human, HepG2 cells expressing AHR; read-out: Imax
T1 sequence (P35869 whole entry): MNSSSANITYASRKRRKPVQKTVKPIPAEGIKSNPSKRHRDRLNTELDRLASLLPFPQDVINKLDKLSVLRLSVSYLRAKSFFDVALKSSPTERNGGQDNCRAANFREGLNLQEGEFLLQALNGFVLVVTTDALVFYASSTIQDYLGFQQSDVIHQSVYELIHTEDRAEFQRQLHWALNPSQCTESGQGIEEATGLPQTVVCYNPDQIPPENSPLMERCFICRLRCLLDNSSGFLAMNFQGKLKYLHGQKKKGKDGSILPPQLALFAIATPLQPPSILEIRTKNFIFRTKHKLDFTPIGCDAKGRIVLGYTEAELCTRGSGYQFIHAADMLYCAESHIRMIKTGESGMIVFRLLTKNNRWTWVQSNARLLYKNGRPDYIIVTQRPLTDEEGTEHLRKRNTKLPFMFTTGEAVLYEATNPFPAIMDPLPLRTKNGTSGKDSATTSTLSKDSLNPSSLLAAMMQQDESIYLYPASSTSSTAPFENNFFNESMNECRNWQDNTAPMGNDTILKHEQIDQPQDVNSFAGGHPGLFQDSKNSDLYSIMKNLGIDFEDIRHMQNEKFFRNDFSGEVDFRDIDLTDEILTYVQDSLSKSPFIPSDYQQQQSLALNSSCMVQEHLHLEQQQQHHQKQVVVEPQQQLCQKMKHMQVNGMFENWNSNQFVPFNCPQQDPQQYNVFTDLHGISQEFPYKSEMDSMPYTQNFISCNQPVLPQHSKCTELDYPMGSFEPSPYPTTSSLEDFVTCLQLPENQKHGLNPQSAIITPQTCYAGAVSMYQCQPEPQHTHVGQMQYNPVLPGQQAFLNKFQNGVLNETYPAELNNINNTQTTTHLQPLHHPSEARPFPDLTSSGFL

[1] = target: T2, Nuclear receptor subfamily 1 group I member 3 (Homo sapiens, UniProt Q14994); test: Agonist activity at CAR expressed in human HepG2 cells at 1 to 20 uM after 48 hrs by p(ER6)3-luciferase reporter gene assay; settings: hepg2, 48 h
T2 sequence (Q14994 whole entry): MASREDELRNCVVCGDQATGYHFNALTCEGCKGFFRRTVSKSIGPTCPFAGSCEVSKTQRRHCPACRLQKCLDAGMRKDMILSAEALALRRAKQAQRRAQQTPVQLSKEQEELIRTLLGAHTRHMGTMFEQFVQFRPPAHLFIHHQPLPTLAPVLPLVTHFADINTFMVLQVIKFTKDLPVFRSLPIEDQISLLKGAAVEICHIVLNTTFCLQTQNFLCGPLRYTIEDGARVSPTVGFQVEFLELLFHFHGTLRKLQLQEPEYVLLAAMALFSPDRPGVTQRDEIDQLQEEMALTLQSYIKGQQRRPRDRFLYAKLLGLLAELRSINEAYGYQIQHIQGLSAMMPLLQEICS
Procedure, shortened: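 HepG2 cells transiently co-transfected with p(ER6)3-luc reporter, wild-type CAR expression vector and pRL-TK normalization plasmid; after 24 h stabilization, treated with compounds or vehicle (DMSO 0.1%, v/v) for 48 h. Firefly and Renilla luciferase read; fold change versus vehicle (set to 1), means ± SD of triplicates from a representative experiment.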

HepG2 = test: Cytotoxicity against human HepG2 cells assessed as cell viability after 24 hrs by MTS assay; settings: hepg2, 24 h
[2] = target: T2, Nuclear receptor subfamily 1 group I member 3; test: Agonist activity at human CAR expressed in human HepG2 cells assessed as upregulation of CYP2B6 mRNA expression at 1 uM after 24 hrs by qRT-PCR method; settings: hepg2, 24 h
[3] = target: T3, Aryl hydrocarbon receptor (Homo sapiens, UniProt P35869); test: as §1
T3 sequence (P35869 whole entry): T1 sequence (P35869 whole entry)

Structure (SMILES) | Emax at 24 h (AHR) | Activity [1] | Activity (HepG2) | Activity [2] | EC50 [3]
Clc1cc2c(cc1Cl)Oc1cc(Cl)c(Cl)cc1O2 [2,3,7,8-TETRACHLORODIBENZO-P-DIOXIN] | 59% |  |  |  | 
COc1cccc(-c2nc(O)c3ccccc3n2)c1 |  | Active |  |  | 
Clc1ccc(-c2nc3sccn3c2/C=N/OCc2ccc(Cl)c(Cl)c2)cc1 |  | Active | Non-toxic | Active | 
Cc1ccc2cc3c(ccc4ccccc43)c3c2c1CC3 [3-METHYLCHOLANTHRENE] | 119% |  |  |  | 490 nM
